# This is a sample that favours compounds with a hit; in the whole collection about 11% have one here.
# WT yeast gro inh: growth inhibition of WT strain, primary screen, mitochondrial fusion inhibitor project, WT and mutant strains, chemical genetic | inhibition, % at 10 µM | hit rate 2.1% among 190,000 | mitochondrial fusion phenotypic screen | AID 1362, 2008; in the data active = inhibition above about 58%; tested in S. cerevisiae
# Diaph inh CS: diaphorase inhibitors and chemical oxidizers, primary screen, counter-screen for diaphorase-coupled primary assays, biochemical, uHTS, resorufin fluorescence. hit rate 0.69% among 190,000. diaphorase resazurin-to-resorufin fluorescence, NADH, 16 min; bacterial (C. kluyveri) enzyme, not human. inhibition, % at 20 µM. AID 1217, 2008;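 active = primary screen inhibition at 20 µM above a set limit, cut at about 50% in these data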;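 also: plate controls were DMSO with full reaction for no effect and wells lacking NADH for full effect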
#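 Assay system – diaphorase enzyme from Clostridium kluyveri · Amount – diaphorase 0.14 U/mL (working solution) · Times – reaction incubation of 16 min at room temperature · Controls – No-NADH positive control and DMSO neutral control · Signal – resorufin fluorescence 544/590 nm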
# G6PDH CS: L. mesenteroides G6PDH inhibitors, counter-screen for G6PDH-coupled screening assays, biochemical, Leuconostoc mesenteroides enzyme | glucose-6-phosphate dehydrogenase [Leuconostoc mesenteroides] | inhibition, % at 5 µM | hit rate 0.12% among 200,000 | AID 1020, 2008 | Purified L. mesenteroides G6PDH, diaphorase/resazurin coupled fluorescence, 45 min
# L major viab: Leishmania major promastigote growth inhibition, primary screen | Leishmania major promastigotes, resazurin fluorescence viability | inhibition, % at 10 µM | hit rate 9% among 200,000 | AID 1063, 2008;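 also: promastigotes grown with compound for 44 hours at 28 °C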
# Diaphorase act: compounds boosting diaphorase resazurin reduction – biochemical, uHTS, resorufin fluorescence, counter-screen for diaphorase-coupled primary assays, primary screen. Diaphorase/resazurin coupled assay, 16 min; hits give high values; 1 = vehicle wells, 0 = NADH-free wells. activation factor at 20 µM. hit rate 0.005% among 190,000;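 active = diaphorase activity raised at least twofold by the compound at 20 µM; inactive = activation factor below 2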
#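 Assay system: bacterial diaphorase enzyme (C. kluyveri) / Input: enzyme 0.07 U/mL final / Medium: 50 mM HEPES pH 7.4 with 4.542 mM MgCl2, 0.005% Tween 20 / Doses: single compound dose of 20 µM, 1% DMSO final / Incubation: 16 min enzyme reaction, ambient temperature / Signal: fluorescence, excitation 544 nm and emission 590 nm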
# Active calls of the source: *; · = no result given. Rule as the data show it, unless noted: active = inhibition above about 50%; inactive = the rest.
SMILES,WT yeast gro inh,Diaph inh CS,G6PDH CS,L major viab,Diaphorase act
Cc1nc2ccccc2c(-c2ccccc2)c1CC(=O)O,-4,11,2,-4,0.9
Cc1[nH]c2ccc(F)cc2c1CCN(Cc1cccnc1)C(=S)Nc1ccccc1,-21,13,10,100*,0.9
Nc1c2c(nc3sc4c(c13)CCCCC4)CCCCC2,41,7,-2,63*,0.9
CSCCC(NC(=O)c1cccc(S(=O)(=O)N2CCOCC2)c1)C(=O)Nc1ccc(F)cc1 (configuration not stated),-8,24,-10,73*,0.8
O=C(C[n+]1cc(-c2ccc(F)cc2)n2c1CCC2)OCc1ccccc1,-21,4,0,-9,1
Oc1c(CN2CCN(c3ccccn3)CC2)cc(Cl)c2cccnc12,11,53*,-22,100*,0.5
CC(NCC(O)COC1CCC(C(C)(C)C)CC1)c1ccccc1 (configuration not stated),72*,10,5,100*,0.9
CC(C)N1CCc2c(sc(NC(=O)CCc3ccccc3)c2C(N)=O)C1,-10,-15,0,0,1.1
O=C(NNC(=S)NC1CCCCC1)c1ccccc1O,-8,-4,-1,23,1
Cc1c(CN2CCCC(CO)(Cc3cccc(Cl)c3)C2)cnn1C (configuration not stated),-13,-10,10,61*,1.1
CC(=O)c1cccc(NC(=O)Nc2ccc(C(=O)N3CCCC3)cc2)c1,4,14,13,-5,0.9
Cc1[nH]n(-c2ccccc2)c(=O)c1/C=N/Nc1nncc(-c2ccccc2)n1,-4,6,-12,100*,0.9
OCCC1CN(Cc2nc(-c3ccccc3)cs2)CCN1C1CCCC1 (configuration not stated),-8,1,3,84*,1
COc1ccc(C2=Nn3c(nnc3-c3ccccc3)SC2)cc1OC,-12,4,4,1,1
O=C(c1cccc(S(=O)(=O)N2CCCCC2)c1)N1CCN(S(=O)(=O)c2ccc(F)cc2)CC1,1,3,7,6,1
COc1cc(NC(=O)CSc2nc(C)c(C)c(C)n2)c(C)cc1[N+](=O)[O-],18,15,-14,26,0.8
NC(=O)COC(=O)c1ccccc1Nc1ccc(SC(F)F)cc1,41,22,-7,-7,0.8
Cc1ccc(C(c2nnnn2CCc2ccccc2)N2CCSCC2)cc1 (configuration not stated),29,2,7,36,1
COc1ccc(S(=O)(=O)N2CCOCC2)cc1NC(=O)CO/N=C/c1ccccc1OC(F)F,-12,9,4,7,0.9
O=C(NCc1ccc(Cl)cc1)c1ccc(OCC2CCCO2)cc1 (configuration not stated),-13,3,0,44,1
CC(C)CCCCCCNC(=S)Nc1ccc(S(=O)(=O)N2CCOCC2)cc1,-2,20,8,50,0.8
CC(C)CCN1CCN(Cc2ccc3nsnc3c2)CC1CCO (configuration not stated),7,27,13,41,0.7
CCc1cccc(C)c1NC(=S)NCc1ccc2[nH]c(C)cc2c1,18,8,5,93*,0.9
CCOc1cc(/C=N/NC(=O)c2nn(C)cc2Br)ccc1OCc1ccccc1Cl,28,19,-6,72*,0.8
COC(=O)C1=C(Nc2ccc(C)cc2)C=C(C)C(C(=O)OC)C1c1cccc(OC)c1 (configuration not stated),41,23,0,45,0.8
SMILES,WT yeast gro inh,Diaph inh CS,G6PDH CS,L major viab,Diaphorase act
CCCCc1ccc(NC(=O)COc2ccc(C(=O)Nc3ccccc3C)cc2)cc1,4,7,-18,13,0.9
COc1ccc(C(c2c(C)[nH]n(-c3ccccc3)c2=O)c2c(C)[nH]n(-c3ccccc3)c2=O)cc1OC,22,20,12,88*,0.8
CCOc1cc(CNc2ccc3c(c2)CCC3)ccc1O,11,22,-1,16,0.8
CC1=NN(c2nc(-c3ccc(C)cc3)cs2)C(=O)C1N=Nc1ccccc1O (configuration not stated),6,-8,15,99*,1.1
C=CCSc1nc2c(c(C3CC=CCC3)c1C#N)CCC2 (configuration not stated),61*,11,1,14,0.9
COc1ccc(C(C(=O)NC2CCCCC2)N(C(=O)CCl)c2ccc(C)cc2)cc1 (configuration not stated),-5,-2,7,91*,1

# Assay outcomes from PubChem.
